This is an account of results in ChEMBL document CHEMBL1155708, “Isoaurostatin, a novel topoisomerase inhibitor produced by Thermomonospora alba” (J Nat Prod, 2001).

The target of test [1] is Telomerase reverse transcriptase (Homo sapiens, UniProt O14746). Description: Inhibition of telomerase from human COLO201 cell.
The nature of test [2]: Inhibition of wheat germ topoisomerase 1 assessed as conversion of supercoiled pBR322 DNA to relaxed form. On the set-up: species or system Triticum aestivum.
Test [3] addresses T1, DNA topoisomerase (Bos taurus, UniProt A0JN73).
T1 sequence (A0JN73 whole entry): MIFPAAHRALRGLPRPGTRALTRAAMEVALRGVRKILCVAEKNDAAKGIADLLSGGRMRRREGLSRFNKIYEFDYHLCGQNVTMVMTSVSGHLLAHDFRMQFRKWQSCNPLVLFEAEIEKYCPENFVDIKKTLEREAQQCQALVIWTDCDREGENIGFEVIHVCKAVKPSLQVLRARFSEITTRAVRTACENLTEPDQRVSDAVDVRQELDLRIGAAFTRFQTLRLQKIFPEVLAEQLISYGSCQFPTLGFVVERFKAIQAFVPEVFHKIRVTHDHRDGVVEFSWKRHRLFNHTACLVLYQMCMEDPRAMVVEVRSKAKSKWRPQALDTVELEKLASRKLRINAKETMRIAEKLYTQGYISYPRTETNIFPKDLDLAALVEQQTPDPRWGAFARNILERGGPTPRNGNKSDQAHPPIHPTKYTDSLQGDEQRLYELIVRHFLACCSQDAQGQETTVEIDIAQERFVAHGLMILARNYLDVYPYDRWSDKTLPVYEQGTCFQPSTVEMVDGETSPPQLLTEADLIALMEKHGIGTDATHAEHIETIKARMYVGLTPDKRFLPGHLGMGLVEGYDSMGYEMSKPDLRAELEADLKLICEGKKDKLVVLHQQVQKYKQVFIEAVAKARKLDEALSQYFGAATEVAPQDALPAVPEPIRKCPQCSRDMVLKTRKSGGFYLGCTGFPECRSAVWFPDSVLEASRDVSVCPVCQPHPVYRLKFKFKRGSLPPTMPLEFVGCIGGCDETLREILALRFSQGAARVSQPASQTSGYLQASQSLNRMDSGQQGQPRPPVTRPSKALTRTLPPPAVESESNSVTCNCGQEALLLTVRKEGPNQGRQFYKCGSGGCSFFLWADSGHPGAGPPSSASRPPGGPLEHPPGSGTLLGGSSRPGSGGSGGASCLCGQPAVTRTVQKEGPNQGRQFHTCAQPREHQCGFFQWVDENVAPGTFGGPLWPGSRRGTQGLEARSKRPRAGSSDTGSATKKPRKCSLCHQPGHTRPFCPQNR
The test is described as follows: Inhibition calf thymus gland topoisomerase 1 assessed as conversion of supercoiled pBR322 DNA to relaxed form.

For test [4], the target named is T2, DNA topoisomerase 1 (Chlorocebus aethiops, UniProt Q7YR26).
T2 sequence (Q7YR26 whole entry): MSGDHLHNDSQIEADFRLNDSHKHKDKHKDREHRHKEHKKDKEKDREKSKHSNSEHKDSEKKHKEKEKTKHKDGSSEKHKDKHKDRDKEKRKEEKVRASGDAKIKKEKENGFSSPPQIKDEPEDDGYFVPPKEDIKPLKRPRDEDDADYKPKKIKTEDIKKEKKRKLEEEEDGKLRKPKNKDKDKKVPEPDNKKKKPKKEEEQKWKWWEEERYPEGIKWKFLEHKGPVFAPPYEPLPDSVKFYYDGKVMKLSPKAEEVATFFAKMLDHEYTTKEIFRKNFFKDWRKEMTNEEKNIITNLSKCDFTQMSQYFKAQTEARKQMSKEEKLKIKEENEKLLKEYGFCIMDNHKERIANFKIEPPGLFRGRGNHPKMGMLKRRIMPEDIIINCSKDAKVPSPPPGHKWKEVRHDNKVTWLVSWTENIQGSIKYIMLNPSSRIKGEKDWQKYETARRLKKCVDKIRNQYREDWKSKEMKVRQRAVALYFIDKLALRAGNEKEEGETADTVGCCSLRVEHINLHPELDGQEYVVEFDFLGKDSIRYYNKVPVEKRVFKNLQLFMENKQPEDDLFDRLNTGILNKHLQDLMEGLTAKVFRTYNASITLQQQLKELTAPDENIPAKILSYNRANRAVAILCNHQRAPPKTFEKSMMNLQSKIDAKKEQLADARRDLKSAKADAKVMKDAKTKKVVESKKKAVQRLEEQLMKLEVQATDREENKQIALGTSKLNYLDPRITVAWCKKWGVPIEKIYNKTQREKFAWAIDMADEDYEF
The test is described as follows: Inhibition topoisomerase 1 in african green monkey Vero cells assessed as conversion of supercoiled pBR322 DNA to relaxed form. In kind it is cell-based, Chlorocebus sabaeus. The method in brief:
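Enzyme source: Vero or NIH3T3 cells cultured 5 days, washed in PBS and pelleted (1 × 10^6 cells). Lysed 30 min on ice in 200 µL buffer (10 mM Tris-HCl pH 7.5, MgCl2, EGTA, AEBSF, β-mercaptoethanol, 0.5% CHAPS, 10% glycerin); the cleared supernatant relaxed supercoiled pBR322. Gel densitometry; IC50 is the amount halving activity.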

Test [5] deals with T3, Ribonuclease pancreatic (Bos taurus, UniProt P61823).
T3 sequence (P61823 whole entry): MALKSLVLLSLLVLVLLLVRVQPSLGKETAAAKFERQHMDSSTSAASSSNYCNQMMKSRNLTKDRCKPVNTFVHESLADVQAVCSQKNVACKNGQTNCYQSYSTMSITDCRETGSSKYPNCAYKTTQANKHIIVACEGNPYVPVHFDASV
The test is described as follows: Inhibition of bovine pancreas RNase A assessed as undigested supercoiled pBR322 DNA concentration. The gist of the method:
(§1)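 Restriction enzyme or nuclease activity followed as the remaining undigested supercoiled pBR322 DNA (or RNA) after reaction.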

The target in test [6] is T4, DNA ligase (Enterobacteria phage T4, UniProt P00970).
T4 sequence (P00970 whole entry): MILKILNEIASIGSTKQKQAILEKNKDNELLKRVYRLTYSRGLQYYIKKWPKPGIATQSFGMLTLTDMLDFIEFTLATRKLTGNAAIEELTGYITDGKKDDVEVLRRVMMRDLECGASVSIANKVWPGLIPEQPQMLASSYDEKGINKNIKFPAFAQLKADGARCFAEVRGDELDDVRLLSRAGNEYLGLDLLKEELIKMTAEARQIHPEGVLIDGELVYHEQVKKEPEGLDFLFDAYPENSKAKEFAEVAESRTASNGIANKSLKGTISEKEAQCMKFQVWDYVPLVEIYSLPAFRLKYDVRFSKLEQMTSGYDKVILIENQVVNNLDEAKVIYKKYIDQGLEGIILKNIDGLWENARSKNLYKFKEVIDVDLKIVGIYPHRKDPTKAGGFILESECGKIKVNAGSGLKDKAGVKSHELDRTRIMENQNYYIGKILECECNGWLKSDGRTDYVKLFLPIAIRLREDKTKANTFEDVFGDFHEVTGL
Description: Inhibition of T4 ligase from bacteriophage infected Escherichia coli assessed as ligation of supercoiled pBR322 DNA. Details: species or system Tequatrovirus T4.

Test [7] is described as follows: Inhibition of Arthrobacter luteus AluI assessed as undigested supercoiled pBR322 DNA concentration. Details: species or system Cellulosimicrobium cellulans. The gist of the method:
as §1

For test [8], the target named is Type II restriction enzyme EcoRI (Escherichia coli, UniProt P00642). The test is described as follows: Inhibition of Escherichia coli Eco R1 assessed as undigested supercoiled pBR322 DNA concentration. The gist of the method: as §1
Test [9] addresses DNA topoisomerase 2-alpha (Homo sapiens, UniProt P11388). The test is described as follows: Inhibition human placenta topoisomerase 2 assessed as conversion of supercoiled pBR322 DNA to relaxed form.

A word on the IC50: it is the concentration at which inhibition is half-maximal.

Chain of Telomerase reverse transcriptase (O14746 whole entry): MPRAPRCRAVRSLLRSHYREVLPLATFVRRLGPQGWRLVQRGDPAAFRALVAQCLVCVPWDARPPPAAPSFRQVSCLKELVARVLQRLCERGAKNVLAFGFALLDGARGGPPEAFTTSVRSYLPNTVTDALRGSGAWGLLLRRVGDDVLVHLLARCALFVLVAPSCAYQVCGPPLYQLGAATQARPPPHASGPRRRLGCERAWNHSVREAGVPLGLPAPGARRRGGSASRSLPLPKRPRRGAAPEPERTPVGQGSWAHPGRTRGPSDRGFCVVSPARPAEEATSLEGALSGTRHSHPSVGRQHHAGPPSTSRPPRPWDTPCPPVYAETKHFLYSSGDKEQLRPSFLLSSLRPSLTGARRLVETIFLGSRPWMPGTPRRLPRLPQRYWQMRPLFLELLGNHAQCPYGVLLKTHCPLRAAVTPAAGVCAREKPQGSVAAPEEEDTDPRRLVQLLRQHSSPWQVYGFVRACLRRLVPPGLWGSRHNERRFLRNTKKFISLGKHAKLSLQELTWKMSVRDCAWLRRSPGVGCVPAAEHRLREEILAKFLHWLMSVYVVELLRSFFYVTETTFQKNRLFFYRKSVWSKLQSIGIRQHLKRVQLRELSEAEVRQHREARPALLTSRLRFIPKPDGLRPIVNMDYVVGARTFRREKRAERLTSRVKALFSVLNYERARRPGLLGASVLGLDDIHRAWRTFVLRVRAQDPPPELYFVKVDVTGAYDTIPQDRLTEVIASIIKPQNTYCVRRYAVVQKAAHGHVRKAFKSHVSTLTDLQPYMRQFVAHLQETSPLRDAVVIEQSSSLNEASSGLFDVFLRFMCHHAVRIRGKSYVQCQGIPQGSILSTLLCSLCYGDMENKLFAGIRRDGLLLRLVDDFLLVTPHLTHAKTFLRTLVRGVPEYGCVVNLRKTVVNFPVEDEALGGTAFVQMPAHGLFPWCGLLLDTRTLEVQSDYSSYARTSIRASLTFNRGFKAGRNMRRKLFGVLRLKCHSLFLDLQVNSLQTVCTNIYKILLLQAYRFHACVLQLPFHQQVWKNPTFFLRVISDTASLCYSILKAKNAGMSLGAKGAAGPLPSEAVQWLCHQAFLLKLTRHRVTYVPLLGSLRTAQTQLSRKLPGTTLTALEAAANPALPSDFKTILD
Chain of DNA topoisomerase 2-alpha (P11388 whole entry): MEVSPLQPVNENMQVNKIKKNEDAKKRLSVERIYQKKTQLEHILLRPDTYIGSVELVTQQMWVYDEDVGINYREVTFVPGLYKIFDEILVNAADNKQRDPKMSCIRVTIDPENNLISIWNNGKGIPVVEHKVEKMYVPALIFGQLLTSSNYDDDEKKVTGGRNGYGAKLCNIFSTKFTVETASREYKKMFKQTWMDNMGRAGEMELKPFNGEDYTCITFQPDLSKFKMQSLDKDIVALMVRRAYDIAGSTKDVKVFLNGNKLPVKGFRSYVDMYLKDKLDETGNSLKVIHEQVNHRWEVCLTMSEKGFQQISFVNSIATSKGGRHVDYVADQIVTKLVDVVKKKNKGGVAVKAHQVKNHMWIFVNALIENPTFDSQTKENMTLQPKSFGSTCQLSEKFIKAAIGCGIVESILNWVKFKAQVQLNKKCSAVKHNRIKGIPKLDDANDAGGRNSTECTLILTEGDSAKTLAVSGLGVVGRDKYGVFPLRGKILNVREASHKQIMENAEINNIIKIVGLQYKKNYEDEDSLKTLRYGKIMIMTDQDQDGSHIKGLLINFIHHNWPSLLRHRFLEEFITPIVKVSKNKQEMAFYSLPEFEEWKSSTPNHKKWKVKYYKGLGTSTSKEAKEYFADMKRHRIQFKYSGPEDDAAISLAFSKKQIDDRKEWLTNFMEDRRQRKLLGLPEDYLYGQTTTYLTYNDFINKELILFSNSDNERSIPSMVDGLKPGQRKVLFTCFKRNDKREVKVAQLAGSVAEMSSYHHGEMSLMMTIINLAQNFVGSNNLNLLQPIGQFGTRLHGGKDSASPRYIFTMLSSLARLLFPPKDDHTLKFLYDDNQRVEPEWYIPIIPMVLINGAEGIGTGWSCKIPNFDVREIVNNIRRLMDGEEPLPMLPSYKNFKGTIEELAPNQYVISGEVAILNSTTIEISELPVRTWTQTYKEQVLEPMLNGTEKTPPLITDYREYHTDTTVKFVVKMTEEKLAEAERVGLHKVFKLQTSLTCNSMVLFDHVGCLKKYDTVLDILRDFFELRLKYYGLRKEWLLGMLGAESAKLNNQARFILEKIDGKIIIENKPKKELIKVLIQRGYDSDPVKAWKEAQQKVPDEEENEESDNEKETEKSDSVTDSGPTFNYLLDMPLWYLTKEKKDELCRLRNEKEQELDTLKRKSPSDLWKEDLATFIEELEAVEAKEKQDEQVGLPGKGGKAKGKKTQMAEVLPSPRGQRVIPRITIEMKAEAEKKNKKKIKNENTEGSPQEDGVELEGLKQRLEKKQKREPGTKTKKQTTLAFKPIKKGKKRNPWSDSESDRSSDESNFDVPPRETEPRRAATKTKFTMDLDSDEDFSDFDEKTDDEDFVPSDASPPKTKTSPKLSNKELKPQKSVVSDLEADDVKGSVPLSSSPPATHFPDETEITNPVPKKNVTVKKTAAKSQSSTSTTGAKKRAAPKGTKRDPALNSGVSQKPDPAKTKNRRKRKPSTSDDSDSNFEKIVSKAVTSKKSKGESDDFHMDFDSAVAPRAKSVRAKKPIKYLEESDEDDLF
Chain of Type II restriction enzyme EcoRI (P00642 whole entry): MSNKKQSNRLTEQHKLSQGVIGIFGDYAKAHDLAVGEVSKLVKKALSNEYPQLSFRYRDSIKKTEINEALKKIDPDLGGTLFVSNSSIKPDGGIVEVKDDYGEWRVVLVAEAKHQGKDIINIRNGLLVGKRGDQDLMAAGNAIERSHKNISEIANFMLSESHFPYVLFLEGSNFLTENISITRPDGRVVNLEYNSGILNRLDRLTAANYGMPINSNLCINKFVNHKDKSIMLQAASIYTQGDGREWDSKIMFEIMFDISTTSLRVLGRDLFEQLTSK

Regarding `CC[C@@]1(O)C(=O)OCc2c1cc1n(c2=O)Cc2cc3ccccc3nc2-1` [CAMPTOTHECIN], the IC50 in [1] is greater than 300 µM; in test [2], 3 µM; in test [3], 17 µM; in test [4], 27 µM; in [5], greater than 300 µM; in [6] it was greater than 300 µM. Also, the IC50 in test [7] and in [8] was greater than 300 µM in each case.

Turning to `O=C1Oc2cc(O)ccc2/C1=C\c1ccc(O)cc1` [ISOAUROSTATIN], the IC50 is greater than 400 µM in [1]; 67 µM in test [2]; 307 µM in [3]; greater than 400 µM in test [4]; greater than 400 µM in test [9]; greater than 400 µM in test [5]. In addition, the IC50 in test [6], in [7] and in [8] was greater than 400 µM each time.

Turning to `C=C1NC(=O)C(C)C(CCC(C)C(=O)/C=C/C(C)=C/CC(C)CCCCCCC)OC(=O)[C@H](CC(OS(=O)(=O)O)C(N)=O)NC(=O)[C@@H](C)CNC1=O` (stereo not given in full) [TOPOSTATIN], the IC50 in test [1] is greater than 250 µM; in [2], 1 µM; in test [3] it was 17 µM; in [4] it was 17 µM; in [9], 4 µM; in [5] it was greater than 250 µM. Also, the half-maximal inhibitory concentration (IC50) in [6], in test [7] and in test [8] was greater than 250 µM throughout.

Consider `COc1cccc2c1C(=O)c1c(O)c3c(c(O)c1C2=O)C[C@@](O)(C(=O)CO)C[C@@H]3O[C@H]1C[C@H](N)[C@H](O)[C@H](C)O1` [DOXORUBICIN], for which the IC50 was 73 µM in [1]; greater than 200 µM in test [2]; greater than 200 µM in test [3]; greater than 200 µM in [4]; 1 µM in [9]; 25 µM in test [5]. The IC50 in [6] is greater than 200 µM; in test [7] it was 24 µM; in [8], greater than 200 µM.
